Assays:
[1] = target: Sigma non-opioid intracellular receptor 1 (Cavia porcellus, UniProt Q60492); experiment: Displacement of [3H](+)-pentazocine from sigma 1 receptor in guinea pig brain membrane assessed as inhibition constant by liquid scintillation counter analysis; assay type: cell membranes
Histamine H3 receptor [2] = target: T1, Histamine H3 receptor (Homo sapiens, UniProt Q9Y5N1); experiment: Inhibition of recombinant human histamine H3 receptor stably expressed in HEK293 cells assessed as increase in cAMP accumulation in presence of forskolin incubated for 30 mins by TR-FRET LANCE assay; assay type: functional, cell-based
T1 sequence (Q9Y5N1 whole entry): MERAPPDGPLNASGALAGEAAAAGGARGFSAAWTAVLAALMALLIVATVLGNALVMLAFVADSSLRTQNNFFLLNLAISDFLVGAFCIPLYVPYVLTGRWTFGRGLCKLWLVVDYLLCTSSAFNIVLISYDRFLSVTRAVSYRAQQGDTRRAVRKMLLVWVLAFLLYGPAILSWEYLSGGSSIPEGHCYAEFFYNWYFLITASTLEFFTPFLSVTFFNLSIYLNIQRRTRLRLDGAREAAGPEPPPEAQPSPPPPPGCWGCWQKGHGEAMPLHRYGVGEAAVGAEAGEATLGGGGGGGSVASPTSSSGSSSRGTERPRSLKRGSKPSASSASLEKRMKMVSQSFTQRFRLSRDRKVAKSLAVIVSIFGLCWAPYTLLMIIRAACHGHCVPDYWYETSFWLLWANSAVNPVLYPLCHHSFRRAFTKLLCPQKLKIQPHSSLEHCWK

[3] = Neurotoxicity against mouse assessed as decrease in time spent on rod at 15 mg/kg,ip administration at 18 rpm by rotarod test; assay type: toxicity, organism-based; conditions: in vivo
Summary of the method: (§1)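 Mice received 15 mg/kg i.p. or vehicle. Motor coordination was then measured as time on the rotarod, at 18 and 24 rpm, with a maximum of 60 s.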

[4] = Neurotoxicity against mouse assessed as sedative effect at 15 mg/kg,ip observed after 30 mins of administration; assay type: toxicity, organism-based; conditions: in vivo, 0.5 h
Summary of the method: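 Spontaneous locomotor activity was recorded in mice after i.p. dosing at 15 or 30 mg/kg, compared with vehicle, as a test of sedation. Analysis was one-way ANOVA. […]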

[5] = Neurotoxicity against mouse assessed as decrease in time spent on rod at 15 mg/kg,ip administration at 24 rpm by rotarod test; assay type: toxicity, organism-based; conditions: in vivo; summary of the method: as §1
Histamine H3 receptor [6] = target: T1, Histamine H3 receptor; experiment: Displacement of [3H]Nalpha-methylhistamine from recombinant human histamine H3 receptor stably expressed in HEK293 cells assessed as inhibition constant by competitive binding based radioligand depletion assay; assay type: cell-based

Chain of Sigma non-opioid intracellular receptor 1 (Q60492 whole entry): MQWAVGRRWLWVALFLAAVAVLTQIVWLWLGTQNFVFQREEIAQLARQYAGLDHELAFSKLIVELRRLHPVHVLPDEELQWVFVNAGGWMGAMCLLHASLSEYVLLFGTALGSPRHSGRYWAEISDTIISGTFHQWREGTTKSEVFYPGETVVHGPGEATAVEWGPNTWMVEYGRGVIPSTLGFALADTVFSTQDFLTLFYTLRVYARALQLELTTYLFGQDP

`c1cc(OCCCN2CCCCC2)ccc1CN1CCCCC1` [JNJ-5207852] showed a Ki [1] of 1170 nM.
In the case of `c1ccc(Nc2ccc(OCCCN3CCCCC3)cc2)cc1`, the IC50 (Histamine H3 receptor [2]) is reported as 83.7 nM, the Activity [3] is reported as “Toxic” and the Activity [4] is reported as “Toxic”. For the same compound, the Activity [5] was “Toxic”.
Work on `c1ccc(Cc2ccc(OCCCN3CCCCC3)cc2)cc1` yielded a Ki (Histamine H3 receptor [6]) of 27.5 nM.

Reference: ChEMBL document CHEMBL5346953, “Dual Piperidine-Based Histamine H3 and Sigma-1 Receptor Ligands in the Treatment of Nociceptive and Neuropathic Pain” (J Med Chem, 2023)
